# According to ChEMBL document CHEMBL1151976, “Bioactive sulfated sesterterpene alkaloids and sesterterpene sulfates from the marine sponge Fasciospongia sp” (J Nat Prod, 2009):
# The source made the active and inactive calls. No cut-off for these calls is given here.
# Tests used:
# Streptomyces [1] = assay: Antimicrobial activity against Streptomyces 85E assessed as inhibition of hyphae formation at 2.5 ug/disk after 30 hrs; format: functional
# How it was run: (§1)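 Streptomyces 85E mycelial fragments spread as a lawn on minimal medium ISP 4 agar. Compounds in MeOH loaded onto 7 mm filter disks, air-dried, placed on plates, incubated 30 °C for 30 h. Read-out: clear or bald (hyphae-free) zone diameter around the disk; >9 mm counted active. Surfactin positive control, MeOH negative control; run in duplicate.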
# Streptomyces [2] = assay: Antimicrobial activity against Streptomyces 85E assessed as inhibition of hyphae formation at 20 ug/disk after 30 hrs; format: functional; details: read-out: IZ; how it was run: as §1
# Streptomyces [3] = assay: Antimicrobial activity against Streptomyces 85E assessed as inhibition of hyphae formation at 10 ug/disk after 30 hrs; format: functional; details: read-out: IZ; how it was run: as §1
# Lu1 [4] = assay: Cytotoxicity against human Lu1 cells at 20 ug/ml after 72 hrs by SRB assay; format: functional, cell-based
# How it was run: (§2)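 Single-concentration screen at 20 µg/mL. Cells seeded at 10^6 cells/mL in 96-well plates, sample added in 10% DMSO, incubated 72 h at 37 °C. Viability by sulforhodamine B staining, compared with a 0.5% DMSO-treated control.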
# LNCaP [5] = assay: Cytotoxicity against human LNCAP cells at 20 ug/ml after 72 hrs by SRB assay; format: functional, cell-based; how it was run: as §2
# Streptomyces [6] = assay: Antimicrobial activity against Streptomyces 85E assessed as inhibition of hyphae formation at 5 ug/disk after 30 hrs; format: functional; details: for zone of inhibition at 5 µg/disc: read-out: IZ; how it was run: as §1
# MCF7 [7] = assay: Cytotoxicity against human MCF7 cells at 20 ug/ml after 72 hrs by SRB assay; format: functional, cell-based; how it was run: as §2
# HeLa = assay: Cytotoxicity against human HeLa cells after 72 hrs by SRB assay; format: functional, cell-based
# MCF7 [8] = assay: Cytotoxicity against human MCF7 cells after 72 hrs by SRB assay; format: functional, cell-based; details: MCF7, 72 h
# How it was run: (§3)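 Cells seeded at 10^6 cells/mL in 96-well plates. Six serial dilutions of sample in 10% DMSO added in triplicate. Incubated 72 h at 37 °C; viability measured by sulforhodamine B staining. IC50 is the concentration giving 50% growth inhibition relative to 0.5% DMSO-treated control, averaged over two independent experiments.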
# LNCaP [9] = assay: Cytotoxicity against human LNCAP cells after 72 hrs by SRB assay; format: functional, cell-based; how it was run: as §3
# Lu1 [10] = assay: Cytotoxicity against human Lu1 cells after 72 hrs by SRB assay; format: functional, cell-based; details: Lu1, 72 h; how it was run: as §3
Compound,inhibition zone (IZ) (Streptomyces [1]),zone of inhibition at 20 µg/disc (Streptomyces [2]) [mm],zone of inhibition at 10 µg/disc (Streptomyces [3]) [mm],Activity (Lu1 [4]),Activity (LNCaP [5]),inhibition zone (IZ) (Streptomyces [6]),Activity (MCF7 [7]),zone of inhibition at 5 µg/disc (Streptomyces [6]) [mm],IC50 (HeLa) [µg/mL],zone of inhibition at 2.5 µg/disc (Streptomyces [1]; read-out: IZ) [mm],IC50 (MCF7 [8]) [µM],IC50 (LNCaP [9]) [µM],IC50 (Lu1 [10]) [µM]
C[C@H]1CC[C@H]2C(=CCCC2(C)C)[C@@]1(C)CCC(CCCC1=CC(=O)OC1O)COS(=O)(=O)O (stereo not given in full),inactive,19,13,Not toxic,Not toxic,inactive,Not toxic,–,–,–,–,–,–
C[C@H]1CC[C@H]2C(=CCCC2(C)C)[C@@]1(C)CCC(CCCC1=CC(=O)OC1)COS(=O)(=O)O (stereo not given in full) [HALISULFATE 9],inactive,16,14,Not toxic,Not toxic,inactive,Not toxic,–,–,–,–,–,–
C[C@H]1CC[C@H]2C(=CCCC2(C)C)[C@@]1(C)CCC(CCCC1=CCN(CCc2c[nH]cn2)C1=O)COS(=O)(=O)O (stereo not given in full) [FASCIOSPONGINE A],inactive,18,16,Not toxic,Not toxic,–,Not toxic,14,–,–,–,–,–
C[C@H]1CC[C@H]2C(=CCCC2(C)C)[C@@]1(C)CCC(CCCC1=CCN(CCCCNC(=N)N)C1=O)COS(=O)(=O)O (stereo not given in full) [FASCIOSPONGINE C],inactive,14,13,Not toxic,Not toxic,inactive,Not toxic,–,–,–,–,–,–
C[C@H]1CC[C@H]2C(=CCCC2(C)C)[C@@]1(C)CCC(CCCc1ccoc1)COS(=O)(=O)O (stereo not given in full) [HALISULFATE 7],inactive,18,15,Not toxic,Not toxic,inactive,Not toxic,–,16,–,–,–,–
C[C@H]1CC[C@H]2C(=CCCC2(C)C)[C@@]1(C)CCC(CCCC1=CC(=O)N(CCc2c[nH]cn2)C1=O)COS(=O)(=O)O (stereo not given in full) [19-OXOFASCIOSPONGINE A],–,25,20,–,–,–,–,16,–,14,13.4,21.8,5
C[C@H]1CC[C@H]2C(=CCCC2(C)C)[C@@]1(C)CCC(CCCC1=CC(=O)N(CCc2c[nH]cn2)C1)COS(=O)(=O)O (stereo not given in full) [FASCIOSPONGINE B],inactive,19,17,Not toxic,Not toxic,–,Not toxic,15,–,–,–,–,–
